Data on 24 compounds can be found in ChEMBL document CHEMBL1143683, “Arylthioindole inhibitors of tubulin polymerization. 3. Biological evaluation, structure-activity relationships and molecular modeling studies” (J Med Chem, 2007).

As usually defined, the IC50 is the concentration at which inhibition is half-maximal. Low readings indicate greater potency in that assay, high ones weaker potency in that assay. For orientation: inhibition means the change of the read-out against control, counted positive when it falls.

One test has as its system MCF7. Kind of test: Growth inhibition of human MCF7 cells after 48 hrs. It is filed as functional, cell-based. As to conditions: MCF7, 48 h.
Test [1] has as its target Tubulin. Description: Inhibition of tubulin polymerization. In kind it is protein-complex assay, Homo sapiens. A digest of the protocol: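 Tubulin at 10 µM in 0.8 M monosodium glutamate pH 6.6 with varying drug, preincubated 15 min at 30 °C, then chilled on ice. Assembly started with 0.4 mM GTP and followed as turbidity at 350 nm for 20 min at 30 °C. IC50 taken from the extent of assembly.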

For another test, the target named is Tubulin (Homo sapiens) (UniProt P68371+Q9H4B7+P0DPH7+P68366+Q13509+Q71U36+P04350+Q3ZCM7+P07437+P68363+Q9BQE3+Q6PEY2+Q13885+Q9BVA1+Q9BUF5). Kind of test: Inhibition of [3H]colchicine binding to tubulin at 5 uM. It is filed as protein-complex assay.
Test [2] concerns the target Tubulin. Kind of test: Displacement of MTC from tubulin. It is filed as protein-complex assay, Homo sapiens.
Test [3] has as its system HeLa. Description: Induction of apoptosis in HeLa cells assessed as PARP1 ceavage at 100 uM. In kind it is functional, cell-based. As to conditions: Homo sapiens. A digest of the protocol:
(§1)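 HeLa cells given 10 µM for 24 h, or 100 µM for 3 h followed by 24 h recovery. Total extracts from 2.5 × 10⁶ cells analysed by western blot with anti-PARP-1 mAb C-2-10 and an HRP anti-mouse secondary, ECL detection. PARP-1 proteolysis taken as the marker of caspase activation.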

The subject of test [4] is HeLa. Kind of test: Cell cycle arrest in HeLa cells assessed as accumulation at S phase at 10 uM after 24 hrs with further incubation in drug free medium for 24 hrs. In kind it is functional, Homo sapiens. An outline of the steps:
(§2)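 HeLa cells in DMEM with 10% FCS, 37 °C, 5% CO2. Subconfluent cells trypsinized, seeded at 2.5 × 10⁵ cells/mL and exposed to 10 µM for 24 h (0.1% DMSO in parallel samples). Harvested either at once or after another 24 h in drug-free medium. Ethanol-fixed, stained with propidium iodide plus RNase A, ≥10 000 cells flow-analysed. Values are % of cells per phase; one typical experiment.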

The test system of test [5] is HeLa. Description: Induction of apoptosis in HeLa cells assessed as PARP1 ceavage at 10 uM. It is filed as functional, cell-based. As to conditions: Homo sapiens. An outline of the steps:
as §1

Test [6] deals with HeLa. Description: Cell cycle arrets in HeLa cells assessed as accumulation at G1 phase at 10 uM after 24 hrs. It is filed as functional, Homo sapiens. A digest of the protocol:
as §2

In test [7] the test system is HeLa. Description: Cell cycle arrest in HeLa cells assessed as accumulation at G2/M phase at 10 uM after 24 hrs. In kind it is functional, Homo sapiens. An outline of the steps:
as §2

Test [8] deals with HeLa. Description: Cell cycle arrets in HeLa cells assessed as accumulation at G1 phase at 10 uM for 24 hrs with further incubation in drug free medium for 24 hrs. It is filed as functional, Homo sapiens. An outline of the steps:
as §2

Test [9] concerns HeLa. Kind of test: Cell cycle arrest in HeLa cells assessed as accumulation at S phase at 10 uM after 24 hrs. In kind it is functional, Homo sapiens. An outline of the steps:
as §2

For test [10], the system named is HeLa. Kind of test: Cell cycle arrest in HeLa cells assessed as accumulation of A0 sub-G1 DNA content at 10 uM after 24 hrs. It is filed as functional, Homo sapiens. A digest of the protocol:
as §2

The test system of test [11] is HeLa. Description: Cell cycle arrest in HeLa cells assessed as accumulation at G2/M phase at 10 uM after 24 hrs with furthur incubation in drug free medium for 24 hrs. In kind it is functional, Homo sapiens. An outline of the steps: as §2
Test [12] relates to HeLa. Kind of test: Cell cycle arrest in HeLa cells assessed as accumulation of A0 sub-G1 DNA content at 10 uM after 24 hrs with further incubation in drug free medium for 24 hrs. It is filed as functional, Homo sapiens. A digest of the protocol: as §2
The test system of test [13] is HeLa. Kind of test: Cell cycle arrest in HeLa cells assessed as accumulation at >4C phase at 10 uM after 24 hrs with furthur incubation in drug free medium for 24 hrs. It is filed as functional, Homo sapiens. An outline of the steps:
as §2

The test system of test [14] is HeLa. Description: Cell cycle arrest in HeLa cells assessed as accumulation at >4C phase at 10 uM after 24 hrs. It is filed as functional, Homo sapiens. A digest of the protocol: as §2

Activity calls are given as the source filed them. The rule behind the calls is not given here.

Consider `COc1cc(Sc2c[nH]c3ccccc23)cc(OC)c1OC`, for which the IC50 worked out at 0.034 µM in the test on MCF7 and 2.6 µM against Tubulin [1]. This compound also gave an inhibition at Tubulin (Homo sapiens) of 68%. In addition, the Ka on Tubulin [2] came to 5.21e+06 M⁻¹.
For the compound `COc1ccc2[nH]cc(Sc3cc(OC)c(OC)c(OC)c3)c2c1`, the half-maximal inhibitory concentration (IC50) in the test on MCF7 amounted to 0.022 µM; on Tubulin [1] it was 4.1 µM. The compound also showed an inhibition on Tubulin (Homo sapiens) of 61%. This compound also registered a Ka at Tubulin [2] of 3.05e+06 M⁻¹.
Take `COc1ccc(/C=C\c2cc(OC)c(OC)c(OC)c2)cc1O` [COMBRETASTATIN A4]: the IC50 in the test on MCF7 was 0.017 µM.
As to `COc1cc(Sc2c[nH]c3ccc(OC(C)C)cc23)cc(OC)c1OC`, the results for the IC50 with MCF7 and at Tubulin [1] were 1.5 µM and 19 µM, respectively.
Compound `COc1ccc(-c2ccc(OC)c(=O)cc2)c(OC)c1OC` displayed a Ka on Tubulin [2] of 470000 M⁻¹.
Turning to `COc1cc(Sc2c(C)[nH]c3ccccc23)cc(OC)c1OC`, the IC50 was found to be 0.046 µM in the test on MCF7 and 6.8 µM on Tubulin [1]. For the same compound, the inhibition at Tubulin (Homo sapiens) is 61%. On Tubulin [2], the Ka turned out to be 5.5e+06 M⁻¹.
Taken in the same sequence, the figures for `COc1cc(Sc2c[nH]c3ccc(I)cc23)cc(OC)c1OC` were 0.068 µM, 2.7 µM, 61% and 2.31e+06 M⁻¹.
As to `COC(=O)c1[nH]c2ccc(Cl)cc2c1Sc1cc(OC)c(OC)c(OC)c1`, the Ka at Tubulin [2] was found to be 1.3e+06 M⁻¹.
Take `COc1cc(Sc2c[nH]c3ccc(N)cc23)cc(OC)c1OC`: the figures for the IC50 with MCF7 and against Tubulin [1] were 0.26 µM and 13 µM, respectively.
Regarding `COc1cc(Sc2c[nH]c3ccc(Cl)cc23)cc(OC)c1OC`, the IC50 was determined as 0.077 µM in the test on MCF7 and 2.6 µM against Tubulin [1]. The inhibition on Tubulin (Homo sapiens) is 51%. The Ka on Tubulin [2] is 810000 M⁻¹.
Regarding `COc1cc([C@@H]2c3cc4c(cc3[C@@H](O[C@@H]3O[C@@H]5CO[C@@H](C)O[C@H]5[C@H](O)[C@H]3O)[C@H]3COC(=O)[C@H]23)OCO4)cc(OC)c1O`, the outcome in the test on HeLa [3] was Active.
As to `COc1cc(Sc2c[nH]c3ccc(OCCOCc4ccccc4)cc23)cc(OC)c1OC`, the figures for the IC50 with MCF7 and against Tubulin [1] were 0.26 µM and more than 40 µM, respectively.
As to `COc1ccc2[nH]c(C)c(Sc3cc(OC)c(OC)c(OC)c3)c2c1`, the IC50 in the test with MCF7 was 0.018 µM; on Tubulin [1] it was 3.3 µM. On Tubulin (Homo sapiens), this compound showed an inhibition of 69%. This compound also yielded a Ka on Tubulin [2] of 6.38e+06 M⁻¹.
The corresponding values for `COc1cc(Sc2c(C)[nH]c3ccc(Cl)cc23)cc(OC)c1OC` are 0.082 µM, 2.7 µM, 59% and 2.07e+06 M⁻¹.
`COC(=O)c1[nH]c2ccccc2c1Sc1cc(OC)c(OC)c(OC)c1` yielded a Ka on Tubulin [2] of 570000 M⁻¹.
On to `COc1cc(Sc2c[nH]c3ccc(F)cc23)cc(OC)c1OC`, for which the IC50 in the test on MCF7 came out at 0.16 µM; at Tubulin [1], 3.3 µM. The compound further showed an inhibition at Tubulin (Homo sapiens) of 39%.
Taken in the same sequence, the figures for `Cc1cc(C)cc(Sc2c[nH]c3ccc(Cl)cc23)c1` were 1.2 µM, 9.4 µM and 33%.
Taken in the same sequence, the figures for `COc1cc(Sc2c[nH]c3ccc(O)cc23)cc(OC)c1OC` were 0.19 µM, 6.3 µM and 26%.
Taken in the same sequence, the figures for `COc1cc(Sc2c[nH]c3ccc(OCCO)cc23)cc(OC)c1OC` were 0.095 µM, 6.8 µM and 31%.
Take `COc1cc(Sc2c[nH]c3ccc(C)cc23)cc(OC)c1OC`: the IC50 is 0.016 µM with MCF7 and 2.7 µM at Tubulin [1]. The inhibition on Tubulin (Homo sapiens) came to 56%. This compound also registered a Ka on Tubulin [2] of 1.96e+06 M⁻¹.
In the case of `COc1cc(Sc2c[nH]c3ccc(Br)cc23)cc(OC)c1OC`, the IC50 in the test with MCF7 came to 0.043 µM; at Tubulin [1], 1.6 µM. Moreover, the Activity with HeLa [4] is recorded as 10.5%; in the test on HeLa [6], 1.8%; with HeLa [7], 56.1%; in the test with HeLa [8], 3.5%; in the test with HeLa [9], 8.9%; in the test on HeLa [10] it was 6.5%. Moreover, the Activity with HeLa [11] stood at 53.1%; in the test on HeLa [12] it was 4.5%; with HeLa [13], 26%; in the test on HeLa [14] it was 4.2%. Further, the outcome in the test on HeLa [5] was inactive. The compound also had an inhibition at Tubulin (Homo sapiens) of 65%. In addition, on Tubulin [2], the Ka amounted to 2.76e+06 M⁻¹.
Regarding `COc1cc(Sc2c[nH]c3ccc([N+](=O)[O-])cc23)cc(OC)c1OC`, the results for the IC50 in the test on MCF7 and on Tubulin [1] were 0.56 µM and 16 µM, respectively.
Taken in the same sequence, the figures for `COc1ccccc1Sc1c[nH]c2ccc(Cl)cc12` were more than 2.5 µM and 11 µM.
For the compound `CCOc1ccc2[nH]cc(Sc3cc(OC)c(OC)c(OC)c3)c2c1`, the IC50 was determined as 0.016 µM in the test with MCF7 and 2.1 µM against Tubulin [1]. Also, the inhibition on Tubulin (Homo sapiens) came out at 76%.
